Screens deposited in PubChem BioAssay by several laboratories.
M18AAP inhibitor: PfM18AAP enzyme inhibition. recombinant PfM18AAP, H-Glu-NHMec fluorogenic cleavage. inhibition, % at 7.35 µM. 1.2% of 290,000 active. AID 1822;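 active = inhibition above the campaign mean inhibition over all tested compounds plus 3 SD, cut at about 28% in these data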;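 note: 0% = plate median of test compound wells and 100% = 2 mM ZnCl2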
UCH37 inh: human UCH37 deubiquitinating enzyme inhibition | 0.33% of 330,000 active | purified proteasome/UCH37, Ub-AMC cleavage fluorescence | AID 588478 | inhibition, % (concentration not given with the values) | Q9Y5K5;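 active = mean inhibition over replicate wells above about 20%, limit read from the data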;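 note: 0% = compound-free wells with enzyme and 100% = wells lacking proteasome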
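Material: human UCH37 enzyme supplied as purified proteasome complex. Measure: % inhibition of Ub-AMC cleavage fluorescence. Medium: pH 7.4 Tris-HCl (50 mM) with ovalbumin, ATP-MgCl2, DTT. Times: 30 min preincubation with enzyme, 25 min cleavage at room temperature. Detection: AMC fluorescence intensity at 355/460 nm.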
Rtt109 Vps75: blocks Candida albicans Rtt109/Vps75 acetyltransferase activity; Q5AAJ8; purified Rtt109/Vps75, ThioGlo CoA-SH fluorescence, 4 h; inhibition, % at 34.9 µM; 0.16% of 330,000 active; AID 540336;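 active = inhibition of at least 50% in every replicate; inconclusive = best replicate reaches 50% inhibition but some replicates fall short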
ALR H2O2 inh: human ALR oxidase inhibition via reduced H2O2; P55789; purified ALR, DTT oxidation, H2O2 HRP-luminol luminescence; inhibition, % (concentration not given with the values); 3.8% of 290,000 active; AID 485317;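 active = mean replicate inhibition above about 79%, with every replicate also reaching it, limit read from the data; inconclusive = only one of the two criteria met; inactive = mean below limit and not every replicate reaching it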
Target sequence (P55789 whole entry, looked up): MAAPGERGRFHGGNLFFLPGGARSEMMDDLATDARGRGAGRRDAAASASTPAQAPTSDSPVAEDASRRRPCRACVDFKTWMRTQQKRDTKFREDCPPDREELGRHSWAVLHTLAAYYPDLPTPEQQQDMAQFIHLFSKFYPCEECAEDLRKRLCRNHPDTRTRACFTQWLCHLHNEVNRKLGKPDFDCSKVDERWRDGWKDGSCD
HDAC3 inhib: inhibitors of human histone deacetylase 3 | inhibition, % at 8.3 µM | 0.15% of 320,000 active | O15379 | recombinant HDAC3, fluorogenic peptide/trypsin coupled, fluorescence; in the data active = inhibition above about 26%, passing the limit was not always enough; inconclusive = no clear call, values can overlap the other calls
Target sequence (O15379 whole entry, looked up): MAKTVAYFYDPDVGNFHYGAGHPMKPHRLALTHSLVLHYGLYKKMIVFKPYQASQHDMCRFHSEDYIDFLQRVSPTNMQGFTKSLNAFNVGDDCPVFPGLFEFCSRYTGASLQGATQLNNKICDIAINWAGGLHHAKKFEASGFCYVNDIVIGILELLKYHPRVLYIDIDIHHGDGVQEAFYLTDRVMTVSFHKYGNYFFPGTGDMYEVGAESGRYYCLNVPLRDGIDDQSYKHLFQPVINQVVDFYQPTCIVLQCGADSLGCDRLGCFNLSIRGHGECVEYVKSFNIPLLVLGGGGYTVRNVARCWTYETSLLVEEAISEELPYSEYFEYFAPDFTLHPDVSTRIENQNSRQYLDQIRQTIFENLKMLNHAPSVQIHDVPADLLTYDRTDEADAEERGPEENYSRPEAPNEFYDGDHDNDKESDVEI
FAS-TE inh: inhibitors of human fatty acid synthase thioesterase domain | 0.67% of 360,000 active | inhibition, % at 15 µM | recombinant FAS-TE, OMFH fluorogenic substrate, fluorescence endpoint;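 active = compounds whose normalised, plate-corrected inhibition of enzyme fluorescence in the single-dose primary screen is 50% or more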;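 note: 0% = DMSO with enzyme and 100% = substrate without enzyme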
* hit, by the source's call; i = inactive; ? = inconclusive; nt = no result given. Hits are enriched below; roughly 4.6% of the tested compounds scored in any of these assays.

SMILES	M18AAP inhibitor	UCH37 inh	Rtt109 Vps75	ALR H2O2 inh	HDAC3 inhib	FAS-TE inh
CC(C)(C)c1csc(NN=Cc2cccnc2)n1	nt	6	nt	nt	nt	nt
COCCn1c(SCC(=O)Nc2ccc(OC)c(S(N)(=O)=O)c2)nc2ccccc21	7	0	32	-26	-2	-6
FC(F)(F)c1cnc(NNC(=S)Nc2ccccc2Cl)c(Cl)c1	21	2	-2	97*	2	0
COc1ccc(N2CCN(C3CC(=O)N(C)C3=O)CC2)cc1 (centres undefined)	1	6	-2	45	-2	-7
O=C(COc1ccc(Br)cc1Br)NC(=S)N1CCCc2ccccc21	-4	4	2	93*	4	-5
COc1cccc(NC(=O)CCc2nc(-c3ccccc3F)no2)c1	2	2	5	-5	2	0
COc1ccc(N2CCN(C(CNC(=O)C(=O)NCCCO)c3ccco3)CC2)cc1 (centres undefined)	6	4	0	86*	-10	-2
COc1ccc(C=NNC(=O)CNS(=O)(=O)c2ccc(C)cc2)cc1	nt	0	nt	nt	nt	nt
CON=C/C=C1/N(C)c2ccccc2C1(C)C	nt	10	nt	nt	nt	nt
CC(C)N1CCC(=NNc2ccc(S(=O)(=O)N3CCOCC3)cc2[N+](=O)[O-])CC1	2	6	0	-1	2	-4
O=C(Nc1ccc(C(=O)O)cc1)/C(=C\c1ccco1)NC(=O)c1ccccc1Cl	30*	5	8	11	3	-4
CN1CCN(CC#CC(C)(O)C2CC3C=CC2C3)CC1 (centres undefined)	-1	23*	-5	2	11	-7
CC1(C(=O)O)CCC(C(=O)Nc2ccccc2O)C1(C)C (centres undefined)	-15	3	nt	86*	3	-11
CCNc1ccc(S(=O)(=O)N(C)C)cc1NCC(=O)Nc1c(F)cccc1F	11	-1	11	nt	nt	-6
NC(=O)NC(=O)CC1S/C(=N/N=C2CSC(=O)N2)NC1=O (centres undefined)	nt	2	nt	nt	nt	nt
COc1ccc(C(=O)Nc2ccccc2C(=O)Nc2ccccc2C(=O)O)cc1	-6	nt	16	98*	5	0
Cn1cc(Cl)c(C(=O)NN=Cc2ccc(OS(=O)(=O)c3ccccc3)cc2)n1	nt	-1	nt	nt	nt	nt
CCOC(=O)c1cc2c(=O)n3cccc(C)c3nc2n(CCOC)c1=NC(=O)c1ccncc1	-4	nt	nt	nt	nt	nt
CC(=O)c1c(C(C)=O)c(C)n(-c2ccc(O)cc2)c1C	-15	2	-1	-11	3	-5
CCOP(=O)(OCC)C(C#N)=C1SCN(c2ccccc2)CS1	8	6	12	99*	6	-8
COc1cc(SC#N)ccc1N=Cc1c(C)[nH]n(-c2cccc3ccccc23)c1=O	-11	-2	nt	99*	4	nt
Cc1cc[n+](-c2[nH]c(=O)sc2/C=N/NC([S-])=Nc2ccccc2)cc1	31*	nt	-1	63	2	-26
Cc1ccc2c(c1)-c1cc(C)nn1C(c1sccc1C)N2 (centres undefined)	-5	-60	nt	4	-4	14
CC(NC(=O)C(=O)N1CCOCC1)C(c1cccs1)N1CCN(c2ccccc2)CC1 (centres undefined)	3	0	11	98*	3	-3
O=C(NN=Cc1ccc([N+](=O)[O-])cc1)c1cccnc1	nt	12	nt	nt	nt	nt
SMILES	M18AAP inhibitor	UCH37 inh	Rtt109 Vps75	ALR H2O2 inh	HDAC3 inhib	FAS-TE inh
N#Cc1ccc(C=NNC(=O)c2cccc(S(=O)(=O)N3CCOCC3)c2)cc1	nt	7	nt	nt	nt	nt
CCc1c(O)nc(SCC(=O)NC(C)(C)C)n(-c2ccccc2)c1=O	-11	1	2	52	-4	-6
COc1ccc(C(CC(=O)c2ccccc2)C2CCCCC2=O)cc1 (centres undefined)	0	4	2	0	5	22
Cc1ccc(NC2CCCN(C(=O)c3ccc4nccnc4c3)C2)cc1C (centres undefined)	6	3	-10	98*	1	-2
Cc1cccc(NC(=O)Nc2ccncc2)c1	1	2	1	84*	-3	-4
CC(NC(=O)C(=O)NN=Cc1ccccc1)c1ccccc1 (centres undefined)	nt	5	nt	nt	nt	nt
O=C(CSc1nc2ccccc2s1)Nc1ncccn1	0	3	-3	98*	-4	-9
Cc1nn2c(NCCOCCO)c3c(nc2c1-c1ccccc1)CCC3	-10	0	-10	56	2	0
CCOc1cc(-c2c(C#N)c(N)nc3c2CCc2ccccc2-3)ccc1O	-2	-129	3	33	0	27
CC1C(=O)NN=C1C(=O)NN=Cc1ccc(O)cc1O (centres undefined)	nt	0	nt	nt	nt	nt
CC(C)(C)c1ccc(C(=O)CCCSC2=C(C#N)C(c3ccco3)C3=C(CCCC3=O)N2)cc1 (centres undefined)	16	-11	5	3	6	-177
CCC(c1nnnn1C1CCCC1)N1CCN(c2ccccc2F)CC1 (centres undefined)	-6	2	-5	0	0	3
Cc1cccc(N2CCN(C(=O)c3cccc(N4C(=O)C5C6C=CC(C6)C5C4=O)c3)CC2C)c1 (centres undefined)	3	3	7	25	0	0
COc1ccc(C2CC(c3ccccc3)=NN2c2ccc(S(N)(=O)=O)cc2)cc1OC (centres undefined)	-7	i	-141	-17	-20	20
CC12CCC(C(=O)NNc3ccccc3)(C(=O)C1=O)C2(C)C (centres undefined)	-3	3	3	98*	-3	1
CCOc1ccc(S(=O)(=O)Nc2ccc(C(=O)NN=Cc3c(C)nn(-c4ccccc4)c3N3CCCC3)cc2)cc1	nt	-9	nt	nt	nt	nt
NCCSc1c(-c2ccccc2)[nH]c2ccccc12	2	-11	2	97*	-18	-12
Nc1cccc(Nc2nc(OC(C(F)(F)F)C(F)(F)F)nc(OC(C(F)(F)F)C(F)(F)F)n2)c1	-1	0	-14	0	49*	22
CCC(=O)N1CCc2cc(S(=O)(=O)CCC(=O)Nc3cccc(F)c3)ccc21	1	1	nt	98*	-3	-2
O=C(O)CSC1CC(=O)N(c2ccc(Cl)c(Cl)c2)C1=O (centres undefined)	0	9	-14	98*	11	-4
COc1ccccc1-c1n[nH]c(=S)n1-c1ccccc1	14	2	12	93*	8	-6
COc1cc(/C=C/C(=O)OCC(=O)NC2CCS(=O)(=O)C2)ccc1O (centres undefined)	-8	-12	1	nt	1	-5
c1ccc2c(C3=NNC(=NC4CCCCC4)SC3)c[nH]c2c1	-7	2	nt	15	-3	-87
CN(C)c1ccc(CN(Cc2ccco2)C(=O)c2ccco2)cc1	9	2	15	99*	-2	0
CCOC(=O)c1ccc(NC(=O)CSc2nc3c(c(=O)n2-c2ccccc2OC)SCC3)cc1	nt	4	5	99*	1	30
O=C1OCCN1C(=O)[C@H]1[C@H](c2ccc([N+](=O)[O-])cc2)C(c2cccc(Cl)c2)=NN1c1ccccc1	0	6	-5	-1	-1	89*
CC(=NNC(=O)CN(c1ccc(C)cc1)S(C)(=O)=O)c1cccs1	nt	1	nt	nt	nt	nt
Cc1ccccc1N1CCN(C2CCCN(C(=O)c3cnsn3)C2)CC1 (centres undefined)	2	4	18	86*	2	-6
